Screening results from PubChem BioAssay.
Compounds with a hit are over-represented: about 1.7% of the library has one in this group of screens.
DNMT1 inh – DNMT1 (human) enzyme inhibition; P26358; DNMT1 molecular beacon, Hinp1I cleavage, fluorescence; inhibition (reported as % activation of signal), % at 10 µM; hit rate 0.83% among 360,000; in the data active = inhibition above about 50%
Target sequence (P26358 504-1616 limits assumed): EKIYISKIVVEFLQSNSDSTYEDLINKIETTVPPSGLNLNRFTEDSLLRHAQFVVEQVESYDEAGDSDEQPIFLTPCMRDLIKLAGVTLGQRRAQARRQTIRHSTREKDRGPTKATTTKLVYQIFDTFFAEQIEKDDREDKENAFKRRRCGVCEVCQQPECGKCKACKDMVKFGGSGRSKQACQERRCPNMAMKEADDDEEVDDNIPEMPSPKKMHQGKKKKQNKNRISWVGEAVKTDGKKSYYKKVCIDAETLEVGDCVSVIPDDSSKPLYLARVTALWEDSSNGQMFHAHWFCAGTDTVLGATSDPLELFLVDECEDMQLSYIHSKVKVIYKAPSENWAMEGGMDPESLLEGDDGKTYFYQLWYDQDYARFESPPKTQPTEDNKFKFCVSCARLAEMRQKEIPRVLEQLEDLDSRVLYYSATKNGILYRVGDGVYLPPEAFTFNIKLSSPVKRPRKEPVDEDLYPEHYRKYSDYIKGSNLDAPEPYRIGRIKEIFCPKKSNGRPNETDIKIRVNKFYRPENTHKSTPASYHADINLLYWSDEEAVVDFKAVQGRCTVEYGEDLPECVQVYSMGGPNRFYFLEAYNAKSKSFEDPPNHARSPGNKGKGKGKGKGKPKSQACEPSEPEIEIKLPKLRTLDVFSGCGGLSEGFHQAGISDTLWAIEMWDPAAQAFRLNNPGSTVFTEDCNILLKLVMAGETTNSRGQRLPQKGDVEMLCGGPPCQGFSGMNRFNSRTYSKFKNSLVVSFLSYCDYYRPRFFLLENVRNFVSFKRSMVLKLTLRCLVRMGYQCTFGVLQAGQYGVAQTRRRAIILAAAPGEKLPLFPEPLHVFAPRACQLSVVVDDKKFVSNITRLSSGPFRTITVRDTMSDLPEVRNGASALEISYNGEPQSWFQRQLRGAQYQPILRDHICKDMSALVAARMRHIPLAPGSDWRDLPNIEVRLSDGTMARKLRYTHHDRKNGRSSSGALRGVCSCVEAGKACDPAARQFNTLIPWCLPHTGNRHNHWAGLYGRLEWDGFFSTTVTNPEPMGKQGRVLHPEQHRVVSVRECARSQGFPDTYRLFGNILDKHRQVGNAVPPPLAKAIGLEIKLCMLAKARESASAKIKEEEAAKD
SUMO1 PPI mod – SUMO1-SIM interaction modulation. SUMO1 binding to a labelled peptide, TR-FRET, 1 h. inhibition, % at 20 µM. hit rate 0.33% among 360,000; in the data active = inhibition above about 37%
LMPTP inh – LMPTP (human) inhibition | P24666 | recombinant LMPTP-A, OMFP fluorogenic substrate, fluorescence intensity | inhibition, % at 20 µM | hit rate 0.22% among 360,000;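 active = compounds that cut the enzyme signal by at least half of the control window in the single-dose screen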;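 note: plate controls were DMSO wells with enzyme plus substrate for no effect and substrate without enzyme for full effect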
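material = LMPTP-A | quantity = 0.625 nM enzyme | reagent = OMFP substrate, 400 µM final | buffer or medium = Bis-Tris pH 6.0, DTT, detergent | detection = endpoint fluorescence intensity from OMFP dephosphorylation | dosing = single 20 µM dose | read-out basis = % inhibition relative to no-enzyme and uninhibited control wells | control set = no-enzyme and uninhibited controls | timing = 50 min at room temperature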
Scp1 inh – Scp-1 (human) phosphatase inhibition; AID 493091; Q9GZU7; inhibition, % at 20 µM; Recombinant Scp1, phosphopeptide, malachite green phosphate absorbance; hit rate 0.88% among 340,000;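 active = inhibition above about 50% at 20 µM, limit read from the data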;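 note: plate controls were DMSO wells with enzyme for no effect and wells lacking enzyme for full effect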
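assay system = SCP-1 phosphatase catalytic domain, residues 76-261 | buffer or medium = 50 mM Tris acetate pH 5.5, 0.005% Tween-20, 10 mM MgCl2 | incubation = enzyme reaction 45 min at room temperature, colour 5 min, stabilisation 30 min | signal = Phosphate-binding colour reagent, absorbance read at 630 nm | measure = % inhibition at 20 µM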
STEP inh – inhibitors of human striatal-enriched phosphatase STEP. P54829. recombinant STEP, OMFP fluorogenic substrate, fluorescence. inhibition, % at 20 µM. hit rate 0.25% among 360,000. AID 588621;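 active = inhibition at 20 µM, scaled per plate between control wells, above about 37%, limit read from the data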;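 note: 0% = DMSO with enzyme and substrate and 100% = substrate only without enzyme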
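Assay system: isolated STEP enzyme. Buffer or medium: pH 6.0 Bis-Tris with DTT and Tween 20. Also added: fluorogenic phosphatase substrate OMFP at 25 µM final. Dosing: 20 µM, 1% DMSO. Timing: 20 min reaction, room temperature, in the dark. Measured by: fluorescence intensity, excitation 480 nm, emission 540 nm. Evaluation: normalized % inhibition.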
DNMT1 confirm – DNMT1 inhibition confirmation, single concentration. inhibition, % at 10 µM. hit rate 8% among 2,300. AID 602385. shares compounds with DNMT1 inh. DNMT1 molecular beacon HinP1I cleavage, fluorescence;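 active = average inhibition of at least 30% in the single-concentration confirmation test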
DNMT1 interf – beacon fluorescence artifact counter-screen. DNMT1 molecular beacon spectral interference counterscreen, fluorescence 485/520. shares compounds with DNMT1 inh. hit rate 1% among 2,300. activation (fluorescence interference), % at 10 µM;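 active = activation of at least 30% at 10 µM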;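 note: DNMT1 catalytic domain with a HinP1I cleavage step and a FAM/dabcyl DNA beacon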
Numbers without * were called inactive.

Cc1cccc(C)c1OCc1cn(CC(=O)c2ccc(O)cc2)nn1 was read as DNMT1 inh 58*, SUMO1 PPI mod 0, LMPTP inh -2, Scp1 inh 1, STEP inh 0, DNMT1 confirm 3 and DNMT1 interf -1.
Screening O=C(CN1C(=O)c2ccccc2C1=O)Nc1ccc(-c2nc3ccccc3o2)cc1 returned DNMT1 inh 78*, SUMO1 PPI mod -5, LMPTP inh 0, Scp1 inh -6, STEP inh 2, DNMT1 confirm 2 and DNMT1 interf 2.
`CC(C)(C)S(=O)(=O)N1C[C@@H]2CC/C=C\C/C(c3ccccc3)=C\2[C@H]1CCO` gave DNMT1 inh 1, SUMO1 PPI mod 6, LMPTP inh 0, Scp1 inh -11 and STEP inh 0.
`NC1=NC[C@@H](Cc2ccc(O)cc2)N1CCC12CC3CC(CC(C3)C1)C2` gave DNMT1 inh 58*, SUMO1 PPI mod 2, LMPTP inh 0, Scp1 inh 4, STEP inh 0, DNMT1 confirm 0 and DNMT1 interf -1.
For CCOC(=O)c1ccc2c(c1)[n+](CC)c(C)n2-c1ccccc1 the results were DNMT1 inh 0, SUMO1 PPI mod 2, LMPTP inh -2, Scp1 inh 11 and STEP inh 6.
Screening NC(=O)CC(NC(=O)c1cccc(Br)c1)c1ccc(N2CCN(c3ccccn3)CC2)c([N+](=O)[O-])c1 (stereo unspecified) returned DNMT1 inh 103*, SUMO1 PPI mod -12, LMPTP inh 1, Scp1 inh -7, STEP inh -2, DNMT1 confirm 5 and DNMT1 interf 9.
Cc1nc2ccc(N)cc2c(=O)n1Cc1ccc(Cl)cc1 was read as DNMT1 inh -5, SUMO1 PPI mod -2, LMPTP inh 1, Scp1 inh -9 and STEP inh -3.
For O=C(Nc1ccc2oc(=O)ccc2c1)c1ccc(-c2cccc(Cl)c2)o1 the results were DNMT1 inh 91*, SUMO1 PPI mod 4, LMPTP inh 21, Scp1 inh -2, STEP inh 2, DNMT1 confirm -2 and DNMT1 interf -8.
O=C1C(Cl)=C(N2CCCC2)C(=O)N1c1ccc(F)cc1 was read as DNMT1 inh 72*, SUMO1 PPI mod -37, LMPTP inh 1, Scp1 inh 1, STEP inh 12, DNMT1 confirm 3 and DNMT1 interf 3.
O=C(Nc1ccc(Br)cn1)c1cccc(-c2cc3ccccc3oc2=O)c1 was read as DNMT1 inh 64*, SUMO1 PPI mod -3, LMPTP inh 12, Scp1 inh 25, STEP inh 5, DNMT1 confirm 1 and DNMT1 interf -4.
Screening Cc1nn(CC(=O)Nc2ccc3c(c2)nc2n3CCN(C3CCCCC3)C2)c(=O)c2ccccc12 returned DNMT1 inh 80*, SUMO1 PPI mod 1, LMPTP inh 25, Scp1 inh -7, STEP inh 3, DNMT1 confirm 0 and DNMT1 interf 1.
Screening O=C(/C=C/c1ccco1)Nc1cccc(C(=O)Nc2ccccc2C(=O)O)c1 returned DNMT1 inh 86*, SUMO1 PPI mod 53*, LMPTP inh 4, Scp1 inh 58*, STEP inh 12, DNMT1 confirm 11 and DNMT1 interf 0.
Screening O=C(COC(=O)C1CC(=O)N(Cc2ccco2)C1)c1ccc(OC(=O)c2ccco2)cc1 (stereo unspecified) returned DNMT1 inh 76*, SUMO1 PPI mod 25, LMPTP inh 18, Scp1 inh 81*, STEP inh 10, DNMT1 confirm 5 and DNMT1 interf 3.
Screening CCc1cc2c(=O)c(-c3cnn(-c4ccccc4)c3)c(C)oc2cc1OCC(=O)Nc1cccc(C)c1 returned DNMT1 inh 61*, SUMO1 PPI mod 0, LMPTP inh 0, Scp1 inh -7, STEP inh 2, DNMT1 confirm 2 and DNMT1 interf -4.
Screening O=[N+]([O-])c1cc(S(=O)(=O)N2CCCCC2)ccc1NCCCN1CCOCC1 returned DNMT1 inh 2, SUMO1 PPI mod -5, LMPTP inh 0, Scp1 inh -5 and STEP inh -2.
Screening Cc1cc2nc(-c3ccccc3)c(Cc3ccsc3)n2c(C)c1Br returned SUMO1 PPI mod 5 and LMPTP inh 2.
For CCCCNC(=O)C1CCC(CNS(=O)(=O)c2cccc3nsnc23)CC1 (stereo unspecified) the results were DNMT1 inh 0, SUMO1 PPI mod -38, LMPTP inh 0, Scp1 inh -5 and STEP inh 2.
COCCn1c(-c2ccc(-c3ccc([N+](=O)[O-])cc3Br)o2)nc2c1c(=O)[nH]c(=O)n2CC(C)C was read as DNMT1 inh 70*, SUMO1 PPI mod -8, LMPTP inh 4, Scp1 inh -7, STEP inh 0, DNMT1 confirm -1 and DNMT1 interf -1.
O=C(COC(=O)CCN1C(=O)/C(=C\C=C\c2ccccc2)SC1=S)Nc1cc(F)ccc1F was read as DNMT1 inh 75*, SUMO1 PPI mod -5, LMPTP inh 5, Scp1 inh -6, STEP inh 3, DNMT1 confirm 12 and DNMT1 interf 4.
`O=C(/C=C/c1ccco1)NC1CCCC1` gave DNMT1 inh 9, SUMO1 PPI mod 0, LMPTP inh 3, Scp1 inh 21 and STEP inh 6.
Screening CN=c1scc(-c2ccccc2F)n1/N=C/c1ccc[nH]1 returned DNMT1 inh -16, SUMO1 PPI mod -7, LMPTP inh 2, Scp1 inh 3 and STEP inh -4.
Screening CCN(CC)S(=O)(=O)c1cc(NS(=O)(=O)c2cccc(C(=O)O)c2)ccc1C returned DNMT1 inh -2, SUMO1 PPI mod 5, LMPTP inh -2, Scp1 inh -5 and STEP inh 4.
`COc1ccc(/C=C(\C#N)c2nc3ccc(C)cc3[nH]2)cc1Oc1ccc(C(F)(F)F)cc1[N+](=O)[O-]` gave DNMT1 inh 52*, SUMO1 PPI mod -3, LMPTP inh -2, Scp1 inh -17, STEP inh -1, DNMT1 confirm 5 and DNMT1 interf -5.
`Cc1ccc(C)c(Cn2nnc3c(=O)[nH]c(C(=O)NCc4ccco4)nc32)c1` gave DNMT1 inh 52*, SUMO1 PPI mod 8, LMPTP inh 0, Scp1 inh -2, STEP inh 2, DNMT1 confirm 11 and DNMT1 interf 3.
